The results in this text go back to ChEMBL document CHEMBL4152337, “Novel indolo-sophoridinic scaffold as Topo I inhibitors: Design, synthesis and biological evaluation as anticancer agents” (Eur J Med Chem, 2018).

What all share (format): functional, cell-based
In one assay the test system is HepG2. The experiment in a line: Cytotoxicity against human HepG2 cells assessed as reduction in cell viability after 48 hrs by MTT assay. Particulars: HepG2, 48 h. In outline: (§1)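 Cells at 3–4 × 10⁴/mL in DMEM + 10% FBS, pre-incubated 24 h in 5% CO₂. Then exposed 48 h to serial dilutions at 1, 5, 10, 20 and 50 µM; final DMSO <0.1%. MTT (5 mg/mL solution) added for 4 h at 37 °C, supernatant removed, formazan dissolved in DMSO, colorimetric read-out.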

The test system of the next assay is CNE-2. In words: Cytotoxicity against human CNE2 cells assessed as reduction in cell viability after 48 hrs by MTT assay. Particulars: CNE-2, 48 h. In outline: as §1
The subject of another assay is A549. In words: Cytotoxicity against human A549 cells assessed as reduction in cell viability after 48 hrs by MTT assay. Particulars: A549, 48 h. In short, it runs like this: as §1

Each structure is given as a SMILES string.

Take `COC(=O)CCC[C@@H]1[C@H]2CCCN3CCC[C@H](CN1Cc1cn(C)c4ccccc14)[C@@H]23`: the IC50 worked out at 15.2 µM in the assay on HepG2, 43.4 µM in the assay on CNE-2 and 42.8 µM in the assay with A549.

Turning to `COC(=O)CCC[C@@H]1[C@H]2CCCN3CCC[C@H](CN1Cc1cn(CC4CC4)c4ccccc14)[C@@H]23`, the IC50 stood at 14.4 µM with HepG2, 13.4 µM in the assay with CNE-2 and 30.3 µM in the assay with A549.

On to `COC(=O)CCC[C@@H]1[C@H]2CCCN3CCC[C@H](CN1Cc1cn(Cc4ccc(F)cc4)c4ccccc14)[C@@H]23`, for which the results for the IC50 in the assay on HepG2, with CNE-2 and in the assay with A549 were 8.6 µM, 3.5 µM and 29.6 µM, respectively.

With `COC(=O)CCC[C@@H]1[C@H]2CCCN3CCC[C@H](CN1Cc1c(C(=O)OC)[nH]c4ccccc14)[C@@H]23`, the IC50 was more than 50 µM in the assay on HepG2, 26.4 µM in the assay on CNE-2 and more than 50 µM with A549.

On to `CCn1cc(CN2C[C@H]3CCCN4CCC[C@@H]([C@H]34)[C@H]2CCCC(=O)OC)c2ccccc21`, for which the figures for the IC50 in the assay on HepG2, in the assay with CNE-2 and with A549 were 12.8 µM, 19.4 µM and 37.4 µM, respectively.

As for `COC(=O)CCC[C@@H]1[C@H]2CCCN3CCC[C@H](CN1Cc1c[nH]c4ccc(C)cc14)[C@@H]23`, the IC50 with HepG2 is 23.8 µM; with CNE-2, 49.4 µM; in the assay with A549, more than 50 µM.

`COC(=O)CCC[C@@H]1[C@H]2CCCN3CCC[C@H](CN1Cc1c[nH]c4cccc(F)c14)[C@@H]23`: the IC50 with HepG2, with CNE-2 and in the assay with A549 was more than 50 µM each time.

Regarding `COC(=O)CCC[C@@H]1[C@H]2CCCN3CCC[C@H](CN1Cc1cn(Cc4cccc(F)c4)c4ccccc14)[C@@H]23`, the IC50 with HepG2 stood at 12.1 µM; in the assay with CNE-2 it was 12.1 µM; in the assay on A549, 42.3 µM.

As for `COC(=O)CCC[C@@H]1[C@H]2CCCN3CCC[C@H](CN1Cc1cn(Cc4c(Cl)cccc4Cl)c4ccc(F)cc14)[C@@H]23`, the IC50 was 18.4 µM in the assay on HepG2, 9.3 µM in the assay on CNE-2 and 39.8 µM in the assay with A549.

As to `COC(=O)CCC[C@@H]1[C@H]2CCCN3CCC[C@H](CN1Cc1c[nH]c4cc(F)ccc14)[C@@H]23`, the figures for the IC50 in the assay on HepG2, with CNE-2 and with A549 were more than 50 µM, 17.1 µM and more than 50 µM, respectively.

As for `COC(=O)CCC[C@@H]1[C@H]2CCCN3CCC[C@H](CN1Cc1c[nH]c4ccc(Cl)cc14)[C@@H]23`, the IC50 is more than 50 µM with HepG2, 17.9 µM in the assay with CNE-2 and more than 50 µM with A549.

As to `COC(=O)CCC[C@@H]1[C@H]2CCCN3CCC[C@H](CN1Cc1cn(Cc4ccc(Cl)cc4)c4ccc(F)cc14)[C@@H]23`, the IC50 in the assay on HepG2 turned out to be 7.3 µM; in the assay with CNE-2, 6.1 µM; in the assay with A549 it was 10.6 µM.

For the compound `COC(=O)CCC[C@@H]1[C@H]2CCCN3CCC[C@H](CN1Cc1c[nH]c4ccc(C#N)cc14)[C@@H]23`, the concentration for half-maximal inhibition (IC50) in the assay with HepG2 was more than 50 µM; in the assay with CNE-2, 15.3 µM; with A549 it was more than 50 µM.

Turning to `COC(=O)CCC[C@@H]1[C@H]2CCCN3CCC[C@H](CN1Cc1cn(Cc4ccccc4F)c4ccccc14)[C@@H]23`, the IC50 in the assay with HepG2 worked out at 21.7 µM; in the assay on CNE-2, 14.8 µM; with A549, 49.3 µM.

Consider `OCCCC[C@@H]1[C@H]2CCCN3CCC[C@H](CN1Cc1c[nH]c4ccccc14)[C@@H]23`, for which the IC50 with HepG2, with CNE-2 and in the assay on A549 was more than 50 µM in each case.

As to `CCCCn1cc(CN2C[C@H]3CCCN4CCC[C@@H]([C@H]34)[C@H]2CCCC(=O)OC)c2ccccc21`, the IC50 turned out to be 6.2 µM with HepG2, 8.6 µM in the assay with CNE-2 and 42.8 µM with A549.

As to `COC(=O)CCC[C@@H]1[C@H]2CCCN3CCC[C@H](CN1Cc1cn(Cc4ccc(Br)cc4)c4ccccc14)[C@@H]23`, the concentration for half-maximal inhibition (IC50) with HepG2 was 4.8 µM; in the assay on CNE-2, 4.3 µM; in the assay with A549, 3.5 µM.
